From paper PMC7885995 (Oncogene, 2020)

Legend:
GBM PDX lines = test: BAPTA calcium chelation before MED2; type: cell-based, human; settings: BAPTA pretreatment, low concentrations, 5-hour CTL2/MED2; X1441, JX39, JX59
Procedure, shortened: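 Cells were pretreated with BAPTA-AM and then exposed to CTL2 or MED2 for 5 h, at 2.5 μM for X1441 and 5 μM for JX39 and JX59, with relative viability as read-out. For SYTOX, cells were pretreated with 50μM BAPTA and given peptide for 1.5 h. Percent SYTOX-positive cells was scored on the Xcyto10 image cytometer at 4X. Analysis used two-way ANOVA with Tukey's test.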

[1] = test system: X1441 (proneural GBM PDX); test: Cell viability; type: cell-based, human; settings: X1441, 2.5μM MED2, 72 h, n=4
Procedure, shortened: (§1)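 1 × 10^4 Trypan blue-counted live cells were plated in 90 μL medium in 4 replicates; PDX cells were kept in neurosphere medium and NHAs in standard medium. Peptide (PBS-reconstituted, added as 10X in medium) went on 2 h after plating. CellTiter-Glo ATP luminescence was read at 72 h. MED2 RLU was normalized to CTL2 (5 μM for 1–5 μM; 10 μM for 10 μM). GI50 was interpolated from a standard curve.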

[2] = test system: JX59 (mesenchymal GBM PDX); test: Cell viability; type: cell-based, human; settings: JX59, 10μM MED2, normalized to 10μM CTL2, 72 h, n=4
Procedure, shortened: as §1

[3] = test system: XD456 (proneural GBM PDX); test: Cell viability; type: cell-based, human; settings: XD456, 2.5μM MED2, 72 h, n=4
Procedure, shortened: as §1

JX14 (classical GBM PDX) = test: Cell viability; type: cell-based, human; settings: JX14, 10μM MED2, normalized to 10μM CTL2, 72 h, n=4
Procedure, shortened: as §1

[4] = test system: normal human astrocytes (NHAs); test: Cell viability; type: cell-based; settings: CellTiter-Glo, 72 h
Procedure, shortened: as §1

[5] = test system: GBM PDX lines (proneural, classical, mesenchymal subtypes); test: Cell viability, statements for groups of GBM PDX lines; type: cell-based, human; settings: multiple PDX subtypes, 5μM CTL2/MED2, 9 hours, p>0.05
XD456 = test: Time-lapse imaging and SYTOX uptake; type: cell-based, human; settings: XD456, 3μM, time-lapse imaging
Procedure, shortened: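 XD456 cells were given 3μM MED2 and tracked by time-lapse still frames at 10X. For membrane permeabilization, cells received 5μM CTL2 or MED2 and were imaged every 5 min for 125 min at 20X. Imaging was on CellInsight CX7 in a heated CO2 chamber using Hoechst and SYTOX orange channels. Mean SYTOX intensity per cell was scored from n>400 cells.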

[6] = test system: caspase 3/7 activation in GBM cells; test: Caspase 3/7 activation; type: cell-based, human
Procedure, shortened: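 Cells pretreated with 1–200μM QVD-OPh or 100μM Z-VAD-FMK received MED2 or CTL2. They were lifted with their media and stained for 30 min at RT with CellEvent green caspase 3/7 dye, Annexin-V AlexaFluor 647 and SYTOX orange in Annexin-V binding buffer. Imaging was on Xcyto10 at 4X with channel compensation. Read-out was mean caspase fluorescence per cell relative to CTL2 (n>5000 cells).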

JX39 (classical GBM PDX) = test: Cell viability; type: cell-based, human; settings: JX39, 5μM MED2, normalized to 5μM CTL2, 72 h, n=4
Procedure, shortened: as §1

PARP1 cleavage in XD456 = test: PARP1 cleavage immunoblot; type: cell-based, human; settings: XD456, 3μM MED2, 5 and 24 hours
[7] = test system: intracellular calcium in XD456; test: Fluo-4 calcium imaging; type: cell-based, human; settings: XD456, 3μM, serial imaging over two hours
Procedure, shortened: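 1 × 10^5 XD456 cells were attached in 24-well plates and loaded at 37C for 1.5 h in 1X Fluo-4 direct calcium assay buffer with 5mM probenecid. SYTOX and then 3μM CTL2 or MED2 were added. Serial live images, including one taken before peptide, were acquired at 10X on an EVOS FL using GFP and RFP channels.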

[8] = test system: JX22 (mesenchymal GBM PDX); test: Cell viability; type: cell-based, human; settings: JX22, 10μM MED2, normalized to 10μM CTL2, 72 h, n=4
Procedure, shortened: as §1

JX12 (classical GBM PDX) = test: Cell viability; type: cell-based, human; settings: JX12, 5μM MED2, normalized to 5μM CTL2, 72 h, n=4
Procedure, shortened: as §1

[9] = test system: X1016 PDX implanted into the brain of athymic nude mice; test: In vivo MED2-CY7 accumulation in orthotopic GBM PDX; parameters: species or system mouse; settings: tail-vein, 3 hours, Pearl / Odyssey CLx imaging
Procedure, shortened: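 6-week-old female athymic nude mice were stereotactically implanted with 5 × 10^5 X1016 cells into the caudate putamen 1 week before dosing. They were sorted by bioluminescence for similar tumor burden and randomized, unblinded, to two doses of Cy7-labeled peptide. Peptide in 100 μL saline went by tail vein, with sacrifice at 3 h. Brains were formalin-fixed, cut into 5 mm coronal slices and imaged on Pearl. Paraffin sections were H&E-stained or imaged on Odyssey CLx at […].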

athymic nude mice = test: In vivo MED2-CY7 biodistribution, tumor-naïve mice; parameters: species or system mouse; settings: 3 hours

## CC(=O)OCOC(=O)CN(CC(=O)OCOC(C)=O)c1ccccc1OCCOc1ccccc1N(CC(=O)OCOC(C)=O)CC(=O)OCOC(C)=O [BAPTA, BAPTA-AM]
GBM PDX lines
  protection against MED2 cytotoxicity: no protective effects

## CC(C)C[C@H](NC(=O)[C@H](CCCCN)NC(=O)[C@H](Cc1ccccc1)NC(=O)[C@H](CO)NC(=O)[C@H](CCCCN)NC(=O)[C@H](CCCCN)NC(=O)[C@H](Cc1ccccc1)NC(=O)[C@H](CO)NC(=O)[C@H](Cc1ccccc1)NC(=O)[C@H](CCCNC(=N)N)NC(=O)[C@H](CCCCN)NC(=O)[C@H](CCCCN)NC(=O)[C@H](CCCCN)NC(=O)[C@H](CCCCN)NC(=O)[C@H](CCCCN)NC(=O)[C@@H](N)CSC1CC(=O)N(CCC(=O)N[C@@H](Cc2ccc(O)cc2)C(=O)NCC(=O)N[C@@H](CCCNC(=N)N)C(=O)N[C@@H](CCCCN)C(=O)N[C@@H](CCCCN)C(=O)N[C@@H](CCCNC(=N)N)C(=O)N[C@@H](CCCNC(=N)N)C(=O)N[C@@H](CCC(N)=O)C(=O)N[C@@H](CCCNC(=N)N)C(=O)N[C@@H](CCCNC(=N)N)C(=O)N[C@@H](CCCNC(=N)N)C(N)=O)C1=O)C(=O)N[C@@H](CO)C(=O)NCC(=O)N[C@@H](Cc1ccccc1)C(=O)N[C@@H](CO)C(=O)N[C@@H](Cc1ccccc1)C(=O)N[C@@H](CCCCN)C(=O)N[C@@H](CCCCN)C(=O)N[C@@H](CC(N)=O)C(=O)N[C@@H](CCCCN)C(=O)N[C@@H](CCCCN)C(N)=O (some centres unmarked) [MED2]
[1]
  reduction in viability: > 50%
[2]
  reduction in viability: > 50%
[3]
  reduction in viability: > 50%
JX14 (classical GBM PDX)
  reduction in viability: > 50%
[4]; 5μM and 10μM
  change in NHA viability: increases in viability
[4]; 10μM
  toxicity in NHAs: no toxicity
[5]
  inhibition of viability in adherent vs suspension cells: equally effective
XD456
  onset of morphological effects and signs of cellular injury: ≤ 1 hour
[6]; MED2 treatment, P<0.001, n>5000
  caspase 3/7 activation compared with CTL2: increased caspase 3/7 activation
JX39 (classical GBM PDX)
  reduction in viability: > 50%
PARP1 cleavage in XD456
  PARP1 cleavage pattern: loss of both 122kD and 89kD bands with the formation of an approximately 72 kD band
[7]
  Fluo-4 intensity (intracellular calcium): increased within minutes
[8]
  reduction in viability: > 50%
JX12 (classical GBM PDX)
  reduction in viability: > 50%

## CC(C)[C@H](NC(=O)c1ccc2ccccc2n1)C(=O)N[C@@H](CC(=O)O)C(=O)COc1c(F)cccc1F [QVD-OPh, reference compound]
[6]; doubled QVD-OPh (200μM), n>5000
  reduction in MED2-induced caspase 3/7 activation: 50%

## KKKKKRFSFKKSFKLSGFSFKKNKK-LC- K(Lumiprobe CY7) [MED2-CY7]
[9]
  fluorescence in tumor-burdened regions of the brain compared to normal brain: substantial increases
Athymic nude mice; 5 or 10 nanomoles, tail-vein, LI-COR Pearl, n=3 per dose group
  organs with greatest fluorescence intensity per mg tissue: kidney, liver, small and large intestines
Athymic nude mice; 5 or 10 nanomoles, tail-vein, n=3 per dose group
  brain partitioning: only a small percentage of total peptide reaching the brain
Athymic nude mice; tail-vein injection, tumor-naïve nude mice, Pearl imaging, n=3, p=0.026
  increase in brain (periventricular) fluorescence per mg tissue, 10nmol vs 5nmol: greater than threefold
